In ChEMBL document CHEMBL2203053, “DNA binding acridine-thiazolidinone agents affecting intracellular glutathione” (Bioorg Med Chem, 2012):
Activity calls are given as the source filed them. The calls are words filed in the database; no cut-off is given here.

Tests used:
HL-60 [1] = assay: Cell cycle arrest in human HL60 cells assessed as accumulation at sub G0 phase at 0.5 uM after 48 hrs by propidium iodide staining based flow cytometry (reference value: 1.93%); assay type: functional
[2] = Binding affinity to NAC assessed as second order rate constant at 1 mM at pH 7 after 10 mins by UV-visible spectrophotometry
Procedure, shortened: (§1)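 Reaction with N-acetyl-L-cysteine was run in 100 mM Tris/HCl containing 50% DMSO at 25 °C, with final 2c at 20 µM and NAC at 1 mM. pH was 6.0, 6.5 or 7.0. Spectral change was monitored by UV–vis, with the mixture held 10 min. Second-order rate constants k2 (M⁻¹ s⁻¹) are reported.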

L1210 [3] = assay: Cytotoxicity against mouse L1210 cells after 72 hrs by MTT assay; assay type: functional, cell-based; details: L1210, 72 h
Procedure, shortened: (§2)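 HL-60, L1210 and A2780 cells were grown in RPMI 1640 with 10% FBS, penicillin and streptomycin at 37 °C, 5% CO₂; HL-60 and A2780 medium also had 2 mM glutamine. Cells were exposed to 0–30 µM for 48 or 72 h. Viability was read by MTT microculture tetrazolium assay and IC50 was determined.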

[4] = Binding affinity to NAC assessed as second order rate constant at 1 mM at pH 6.5 after 10 mins by UV-visible spectrophotometry; procedure, shortened: as §1
Nucleic Acid [5] = assay: Binding affinity to calf thymus DNA assessed as bathochromic shift at 25 uM by UV-visible spectrophotometry; assay type: nucleic-acid assay; details: Bos taurus
Procedure, shortened: (§3)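 Absorption spectra were taken in 0.01 M Tris buffer, pH 7.4. Compounds were diluted from DMSO stock to a final 25 µM. Sonicated calf thymus DNA in TE buffer was added at 0–30 µM bp, with concentration set by A260. Shift of λmax (free vs bound) and % hypochromicity were recorded.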

HL-60 [6] = assay: Induction of cell death in human HL60 cells assessed as viable cells at 4 uM after 24 hrs by FDA/PI staining based flow cytometer (reference value: 90.16%); assay type: functional; details: HL-60, 24 h, read-out: Activity
Nucleic Acid [7] = assay: Binding affinity to calf thymus DNA assessed as hypochromicity at 25 uM by UV-visible spectrophotometry; assay type: nucleic-acid assay; details: Bos taurus; procedure, shortened: as §3
HL-60 [8] = assay: Drug uptake in human HL60 cells at 10 uM after 10 to 60 mins by RP-HPLC analysis; assay type: ADME, cell-based; details: hl-60, 10 µM
Procedure, shortened: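 HL-60 cells (2 × 10⁶/mL) were exposed to 10 µM for 10 or 60 min, washed twice in PBS and extracted with methanol (1 h, 4 °C). Extract was centrifuged at 6700 × g and injected (20 µL) onto a C18 RP-HPLC column. Mobile phase was methanol/50 mM ammonium formate 80:20, pH 4.5, at 0.5 mL/min and 25 °C, with detection at 370 nm.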

HL-60 [9] = assay: Drug uptake in human HL60 cells at 5 uM after 4 hrs by Hoechst staining based fluorescence microscopy; assay type: ADME, cell-based; details: hl-60, 4 h
Procedure, shortened: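 HL-60 cells were exposed to 5 µM for 4 h at 37 °C, 5% CO₂, then washed in PBS. Intrinsic blue fluorescence was viewed by optical and fluorescence microscopy. Untreated control cells were stained with Hoechst 33342 (10 µM, 10 min).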

A2780 [10] = assay: Drug uptake in human A2780 cells at 5 uM after 4 hrs by Hoechst staining based fluorescence microscopy; assay type: ADME, cell-based; details: a2780, 4 h
HL-60 [11] = assay: Cytotoxicity against BSO pretreated human HL60 cells assessed as cell viability at 1 uM treated 6 hrs after BSO addition measured after 48 hrs by trypan blue exclusion assay; assay type: functional, cell-based
Procedure, shortened: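 HL-60 cells were pretreated 6 h with L-buthionine-sulfoximine (10 µM), then exposed to 1.5, 3.0 or 1.0 µM compound for 48 h. Viable cells were counted by trypan blue staining and expressed as percentage of all cells.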

HL-60 [12] = assay: Induction of cell death in human HL60 cells assessed as early apoptotic cells at 2 uM after 24 hrs by FDA/PI staining based flow cytometer (reference value: 3.96%); assay type: functional
Nucleic Acid [13] = assay: Ratio of proflavine K to compound K for calf thymus DNA by spectrofluorimetry based McGhee von Hippel method; assay type: nucleic-acid assay; details: Bos taurus
HL-60 [14] = assay: Cytotoxicity against human HL60 cells after 48 hrs using trypan blue exclusion staining by DCC method; assay type: functional, cell-based; details: HL-60, 48 h
Procedure, shortened: (§4)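 For trypan blue dye-exclusion direct cell counting, HL-60 cells were seeded at 1 × 10⁵ cells/mL. Compound at 0–10 µM, or 1% DMSO control, was added after 24 h. Viable counts were taken after 24, 48 and 72 h. IC50 (50% inhibition of viability) came from growth curves, as mean ± S.D., n = 3.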

NIH3T3 = assay: Cytotoxicity against mouse NIH/3T3 cells after 72 hrs by MTT assay; assay type: cell-based; details: NIH3T3, 72 h
HL-60 [15] = assay: Cell cycle arrest in human HL60 cells assessed as accumulation at G2 phase at 1 uM after 48 hrs by propidium iodide staining based flow cytometry (reference value: 12.90%); assay type: functional
HL-60 [16] = assay: Cell cycle arrest in human HL60 cells assessed as accumulation at G2 phase at 0.5 uM after 48 hrs by propidium iodide staining based flow cytometry (reference value: 12.90%); assay type: functional
[17] = Binding affinity to NAC assessed as second order rate constant at 1 mM at pH 6 after 10 mins by UV-visible spectrophotometry; procedure, shortened: as §1
L1210 [18] = assay: Cytotoxicity against mouse L1210 cells after 48 hrs by MTT assay; assay type: functional, cell-based; details: L1210, 48 h; procedure, shortened: as §2
HL-60 [19] = assay: Induction of cell death in human HL60 cells assessed as late apoptotic cells at 2 uM after 24 hrs by FDA/PI staining based flow cytometer (reference value: 0.01%); assay type: functional
HL-60 [20] = assay: Cell cycle arrest in human HL60 cells assessed as accumulation at S phase at 1 uM after 48 hrs by propidium iodide staining based flow cytometry (reference value: 38.96%); assay type: functional
HL-60 [21] = assay: Induction of necrosis in human HL60 cells assessed as cell shrinking at 2.5 uM after 24 hrs by propidium iodide staining based fluorescence microscopy; assay type: functional
HL-60 [22] = assay: Induction of cell death in human HL60 cells assessed as necrotic cells at 4 uM after 24 hrs by FDA/PI staining based flow cytometer (reference value: 5.87%); assay type: functional
A2780 [23] = assay: Cytotoxicity against human A2780 cells after 72 hrs by MTT assay; assay type: functional, cell-based; details: A2780, 72 h; procedure, shortened: as §2
Nucleic Acid [24] = assay: Binding affinity to calf thymus DNA assessed as binding constant by spectrofluorimetry based McGhee von Hippel method; assay type: nucleic-acid assay; details: Bos taurus
Procedure, shortened: (§5)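 Fluorescence titration used compound at 26.7 µM in 0.01 M Tris buffer (pH 7.4, 24 °C). ctDNA was added stepwise from 0 to 32 µM bp at 2 µM intervals until spectra stopped changing. Excitation was 384 nm and emission was read at 410–470 nm. Binding constant K was derived by the McGhee–von Hippel method from Scatchard plot data.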

Nucleic Acid [25] = assay: Binding affinity to calf thymus DNA assessed as melting temperature at 5 uM at pH 7.1 by thermal denaturation assay; assay type: nucleic-acid assay; details: Bos taurus
HL-60 [26] = assay: Cytotoxicity against human HL60 cells after 72 hrs by MTT assay; assay type: functional, cell-based; details: HL-60, 72 h; procedure, shortened: as §2
HL-60 [27] = assay: Induction of cell death in human HL60 cells assessed as viable cells at 2 uM after 24 hrs by FDA/PI staining based flow cytometer (reference value: 90.16%); assay type: functional; details: HL-60, 24 h, read-out: Activity
HL-60 [28] = assay: Induction of oxidative stress in human HL60 cells assessed as superoxide production at 5 uM after 1 hr by DHE dye based fluorescence microscopy; assay type: functional, cell-based
Procedure, shortened: (§6)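 HL-60 cells (4 × 10⁵) were cultured 24 h at 37 °C, then given 5 µM for 1 h, with or without 6 h pretreatment with 10 µM L-buthionine-sulfoximine. Dihydroethidium (20 µM) was then added for 20 min at 37 °C. Cells were washed in PBS and superoxide was viewed by fluorescence microscopy. Menadione served as positive control.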

HL-60 [29] = assay: Decrease in intracellular glutathione level in human HL60 cells at 1 uM after 2 to 24 hrs by spectrophotometric analysis; assay type: functional, cell-based
HL-60 [30] = assay: Cell cycle arrest in human HL60 cells assessed as accumulation at sub G0 phase at 1 uM after 48 hrs by propidium iodide staining based flow cytometry (reference value: 1.93%); assay type: functional
HL-60 [31] = assay: Cell cycle arrest in human HL60 cells assessed as accumulation at G1 phase at 0.5 uM after 48 hrs by propidium iodide staining based flow cytometry (reference value: 48.14%); assay type: functional
Nucleic Acid [32] = assay: Binding affinity to calf thymus DNA assessed as intercalation at 26.7 uM by fluorometric titration analysis; assay type: nucleic-acid assay; details: Bos taurus; procedure, shortened: as §5
HL-60 [33] = assay: Cell cycle arrest in human HL60 cells assessed as accumulation at G1 phase at 1 uM after 48 hrs by propidium iodide staining based flow cytometry (reference value: 48.14%); assay type: functional
HL-60 [34] = assay: Induction of cell death in human HL60 cells assessed as late apoptotic cells at 4 uM after 24 hrs by FDA/PI staining based flow cytometer (reference value: 0.01%); assay type: functional
HL-60 [35] = assay: Induction of oxidative stress in BSO pretreated human HL60 cells assessed as superoxide production at 5 uM treated 6 hrs after BSO addition measured after 1 hr by DHE dye fluorescence microscopy; assay type: functional, cell-based; procedure, shortened: as §6
HL-60 [36] = assay: Induction of cell death in human HL60 cells assessed as early apoptotic cells at 4 uM after 24 hrs by FDA/PI staining based flow cytometer (reference value: 3.96%); assay type: functional
HL-60 [37] = assay: Cell cycle arrest in human HL60 cells assessed as accumulation at S phase at 0.5 uM after 48 hrs by propidium iodide staining based flow cytometry (reference value: 38.96%); assay type: functional
HL-60 [38] = assay: Cytotoxicity against human HL60 cells after 72 hrs using trypan blue exclusion staining by DCC method; assay type: functional, cell-based; details: HL-60, 72 h; procedure, shortened: as §4
Nucleic Acid [39] = assay: Ratio of acridine orange K to compound K for calf thymus DNA by spectrofluorimetry based McGhee von Hippel method; assay type: nucleic-acid assay; details: Bos taurus
HL-60 [40] = assay: Cytotoxicity against human HL60 cells after 48 hrs by MTT assay; assay type: functional, cell-based; details: HL-60, 48 h; procedure, shortened: as §2
A2780 [41] = assay: Cytotoxicity against human A2780 cells after 48 hrs by MTT assay; assay type: functional, cell-based; details: A2780, 48 h; procedure, shortened: as §2
HL-60 [42] = assay: Induction of cell death in human HL60 cells assessed as necrotic cells at 2 uM after 24 hrs by FDA/PI staining based flow cytometer (reference value: 5.87%); assay type: functional
Nucleic Acid [43] = assay: Ratio of daunomycin K to compound K for calf thymus DNA by spectrofluorimetry based McGhee von Hippel method; assay type: nucleic-acid assay; details: Bos taurus

COC(=O)/C=C1\S/C(=N\c2c3ccccc3nc3ccccc23)N(c2ccc(Br)cc2)C1=O
Activity (HL-60 [1]): 21.7% | Activity [2]: 9.9 M⁻¹ s⁻¹ | IC50 (L1210 [3]): 3.1 µM | Activity [4]: 3.8 M⁻¹ s⁻¹ | Activity (Nucleic Acid [5]): Active | viability at 4 µM (HL-60 [6]): 17.8% | Activity (Nucleic Acid [7]): 24.2% | Drug uptake (HL-60 [8]): Active | Drug uptake (HL-60 [9]): Active | Drug uptake (A2780 [10]): Active | Activity (HL-60 [11]): Active | Activity (HL-60 [12]): 68.64% | Ratio (Nucleic Acid [13]): 10 | IC50 (HL-60 [14]): 1.6 µM | IC50 (NIH3T3): 3.5 µM | Activity (HL-60 [15]): 5.08% | Activity (HL-60 [16]): 10.56% | Activity [17]: 2 M⁻¹ s⁻¹ | IC50 (L1210 [18]): 1.7 µM | Activity (HL-60 [19]): 0.03% | Activity (HL-60 [20]): 11.99% | Activity (HL-60 [21]): Active | Activity (HL-60 [22]): 62.62% | IC50 (A2780 [23]): 7.7 µM | K (Nucleic Acid [24]): 5.89 ×10⁶ /M | Tm (Nucleic Acid [25]): 81 °C | IC50 (HL-60 [26]): 1.3 µM | viability at 2 µM (HL-60 [27]): 8.46% | Activity (HL-60 [28]): Active | Activity (HL-60 [29]): Active | Activity (HL-60 [30]): 25.85% | Activity (HL-60 [31]): 51.04% | Activity (Nucleic Acid [32]): Active | Activity (HL-60 [33]): 82.93% | Activity (HL-60 [34]): 0.01% | Activity (HL-60 [35]): Active | Activity (HL-60 [36]): 19.57% | Activity (HL-60 [37]): 38.4% | IC50 (HL-60 [38]): 0.9 µM | Ratio (Nucleic Acid [39]): 10 | IC50 (HL-60 [40]): 1.4 µM | IC50 (A2780 [41]): 12.5 µM | Activity (HL-60 [42]): 22.87% | Ratio (Nucleic Acid [43]): 10
